Data published in ChEMBL document CHEMBL1126276, “Synthesis and antimalarial properties of 1-imino derivatives of 7-chloro-3-substituted-3,4-dihydro-1,9(2H,10H)-acridinediones and related structures” (J Med Chem, 1992).
“And” between values parts separate entries of the source, which are not always exact repeats. Equal entries are not always repeated.

Key:
Assay type in all cases: functional
[1] = tested on: Plasmodium berghei; assay: Antimalarial activity Plasmodium berghei infected mice (Mus musculus) after 640 mg/kg subcutaneous dose
In short: (§1)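 […] in mice infected with a normal drug-sensitive P. berghei strain. Compound dissolved or suspended in sesame or peanut oil, given as a single subcutaneous dose 72 h postinfection.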

[2] = tested on: Plasmodium berghei; assay: Antimalarial activity in Plasmodium berghei infected mice (Mus musculus) after 160 mg/kg subcutaneous dose; in short: as §1
[3] = tested on: Plasmodium berghei; assay: Antimalarial activity in Plasmodium berghei infected mice (Mus musculus) after 40 mg/kg subcutaneous dose; in short: as §1
[4] = tested on: Plasmodium berghei; assay: Antimalarial activity in Plasmodium berghei infected mice (Mus musculus) after subcutaneous 640 mg/kg dose
In short: (§2)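 Normal drug-sensitive P. berghei strain in mice. Compound dissolved or suspended in sesame or peanut oil, given parenterally as a single subcutaneous dose 72 h postinfection.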

[5] = tested on: Plasmodium berghei; assay: Antimalarial activity in Plasmodium berghei infected mice (Mus musculus) after subcutaneous 160 mg/kg dose; in short: as §2
[6] = tested on: Plasmodium berghei; assay: Antimalarial activity in Plasmodium berghei infected mice (Mus musculus) after 80 mg/kg subcutaneous dose; in short: as §1
[7] = tested on: Plasmodium berghei; assay: Antimalarial activity in Plasmodium berghei infected mice (Mus musculus) after subcutaneous 320 mg/kg dose; in short: as §2
[8] = tested on: Plasmodium berghei; assay: Antimalarial activity in Plasmodium berghei infected mice (Mus musculus) after 20 mg/kg subcutaneous dose; in short: as §1

Structure (SMILES) | Delta mean survival time [1] | Delta mean survival time [2] | Delta mean survival time [3] | No. of cured mice [4] | No. of cured mice [5] | Delta mean survival time [6] | No. of cured mice [7] | Delta mean survival time [8] | Delta mean survival time ([6]; 80 mg/kg)
O=C1CC(c2ccc(C(F)(F)F)cc2)Cc2nc3ccc(C(F)(F)F)cc3c(O)c21 (stereo not drawn) | -0.1 | 0.1 | 0.1 |  |  |  |  |  | 
O=C1CC(c2ccc(C(F)(F)F)cc2)Cc2nc3ccc(F)cc3c(O)c21 (stereo not drawn) |  | 8.9 | 7.1 | 5 |  |  |  |  | 
O=C1CC(c2ccc(Cl)cc2Cl)Cc2nc3cc(Cl)ccc3c(O)c21 (stereo not drawn) | 1.3 | 0.1 | -0.1 |  |  |  |  |  | 
CN(C)CCC/N=C1\CC(c2ccc(C3CCCCC3)cc2)Cc2c1c(=O)c1cc(Cl)ccc1n2O (stereo not drawn) |  | 9.4 | 5 | 5 | 3 |  |  |  | 
CCN(CC)CCC/N=C1\CC(c2cc(OC)c(OC)c(OC)c2)Cc2c1c(=O)c1cc(Cl)ccc1n2O (stereo not drawn) | 6.1 | 0.7 | 0.4 |  |  |  |  |  | 
O=C1c2c(nc3ccc(Cl)cc3c2O)CC(c2ccc(Cl)c(Cl)c2)C1c1ccccc1 (stereo not drawn) | 1.4 | 0.4 | 0 |  |  |  |  |  | 
CN(C)CCC/N=C1\CC(c2ccccc2Cl)Cc2nc3ccc(Cl)cc3c(O)c21 (stereo not drawn) |  | 11.3 | 5.6 | 5 | 2 | 6.3 | 5 |  | 
O=C1CC(c2ccc(C3CCCCC3)cc2)Cc2c1c(=O)c1cc(Cl)ccc1n2O (stereo not drawn) | 4.1 | 1.3 | 0.9 |  |  |  |  |  | 
O=C1CC(c2ccc(C3CCCCC3)cc2)Cc2nc3ccc(Cl)cc3c(O)c21 (stereo not drawn) | 1.6 | 0.2 | 0.2 |  |  |  |  |  | 
CCCCCCC/N=C1\CC(c2cccc(C(F)(F)F)c2)Cc2c1c(=O)c1cc(Cl)ccc1n2O (stereo not drawn) |  | 5 |  | 5 | 3 | 2.8 | 5 |  | 
O=C1CC(c2cccc(C(F)(F)F)c2)Cc2c1c(=O)c1cc(Cl)ccc1n2O (stereo not drawn) |  | 13.4 | 8.8 | 5 | 3 | 12.1 | 5 | 6 | 
CSc1ccc(C2CC(=O)c3c(nc4ccc(Cl)cc4c3O)C2)cc1 (stereo not drawn) | 12.4 | 8.6 | 4.4 |  |  |  |  |  | 
CCN(CC)CC(C)(C)C/N=C1\CC(c2cc(OC)c(OC)c(OC)c2)Cc2c1c(=O)c1cc(Cl)ccc1n2O (stereo not drawn) | 4.7 | 0.7 | 0.5 |  |  |  |  |  | 
COc1ccccc1C1CC(=O)c2c(nc3ccc(Cl)cc3c2O)C1 (stereo not drawn) |  | 0.7 | 8.3 | 5 | 4 |  |  |  | 
CN(C)CCC/N=C1\CC(c2cccc(C(F)(F)F)c2)Cc2c1c(=O)c1cc(Cl)ccc1n2O (stereo not drawn) |  | 12.4 | 6.9 | 5 | 4 | 9.6 | 5 | 4.8 | 
CCCCCCn1c2c(c(=O)c3cc(Cl)ccc31)C(=O)CC(c1ccc(C(F)(F)F)cc1)C2 (stereo not drawn) | 0.1 | 0 | 0.1 |  |  |  |  |  | 
O=C1CC2(CCCCC2)Cc2c1c(=O)c1cc(Cl)ccc1n2O | 0 | 0.2 | 0 |  |  |  |  |  | 

Structure (SMILES) | Delta mean survival time [1] | Delta mean survival time [2] | Delta mean survival time [3] | No. of cured mice [4] | No. of cured mice [5] | Delta mean survival time [6] | No. of cured mice [7] | Delta mean survival time [8] | Delta mean survival time ([6]; 80 mg/kg)
O=c1c2c(n(O)c3ccc(Cl)cc13)CC(c1ccc(Cl)c(Cl)c1)C/C2=N\CCCN1CCCCC1 (stereo not drawn) |  | 8.7 | 5.9 | 5 | 4 | 9.2 | 5 |  | 
O=C1CC(c2ccc(Cl)c(Cl)c2)Cc2c1c(=O)c1cc(Cl)ccc1n2O (stereo not drawn) |  | 11 | 5 | 5 | 2 | 10.8 | 5 | 3.2 | 
CCCC/N=C1\CC(c2ccc(C(F)(F)F)cc2)Cc2nc3ccc(Cl)cc3c(O)c21 (stereo not drawn) |  | 10.1 | 6 | 5 | 1 |  |  |  | 
O=C1CC(c2ccc(C(F)(F)F)cc2)Cc2nc3cccc(Cl)c3c(O)c21 (stereo not drawn) |  |  | 8.7 | 5 | 5 |  |  |  | 
CN(C)CCC/N=C1\CC(c2ccc(C(F)(F)F)cc2)Cc2nc3ccc(C(F)(F)F)cc3c(O)c21 (stereo not drawn) |  | 7.1 | 3.1 | 5 |  |  |  |  | 
O=C1CC(c2ccc(C(F)(F)F)cc2)Cc2nc3ccccc3c(O)c21 (stereo not drawn) |  | 10.8 | 4.6 | 5 | 4 | 8.2 | 5 | 2.7 | 
CN(C)CCCCCCC/N=C1\CC(c2ccc(Cl)c(Cl)c2)Cc2c1c(=O)c1cc(Cl)ccc1n2O (stereo not drawn) |  |  | 6.5 | 5 | 5 | 11.3 | 5 |  | 
CCN(CC)CCOc1ccc(C2CC(=O)c3c(n([O-])c4ccc(Cl)cc4c3=O)C2)cc1.[Na+] (stereo not drawn) | 5.3 | 1.5 |  |  |  |  |  |  | 
O=C1CC(c2ccc(Cl)c(Cl)c2)Cc2c1c(=O)c1c(Cl)c(Cl)ccc1n2O (stereo not drawn) | 0.3 | 0.1 |  |  |  |  |  |  | 
CN(C)CCC/N=C1\CC(c2ccc(C(F)(F)F)cc2)Cc2nc3c(Cl)cc(Cl)cc3c(O)c21 (stereo not drawn) |  | 8 | 6.3 | 5 | 4 | 8.2 | 5 |  | 
CCCC/N=C1\CC(c2ccc(Cl)c(Cl)c2)Cc2c1c(=O)c1cc(Cl)ccc1n2O (stereo not drawn) |  |  | 6.1 | 5 | 3 |  | 5 | 2.5 | 9.9 and 8.3
COc1ccc2nc3c(c(O)c2c1)/C(=N/CCCN(C)C)CC(c1ccc(C(F)(F)F)cc1)C3 (stereo not drawn) |  | 8.7 | 5.5 | 5 | 2 | 6.1 | 5 | 0.7 | 
CC1(C)CC(=O)c2c(nc3ccc(Cl)cc3c2O)C1 |  |  |  | 4 |  |  | 3 |  | 
CN1CCN(CCC/N=C2\CC(c3ccc(Cl)c(Cl)c3)Cc3c2c(=O)c2cc(Cl)ccc2n3O)CC1 (stereo not drawn) |  |  | 7.4 | 5 | 5 |  | 5 |  | 
CN(C)CCC/N=C1\CC(c2ccc(C(F)(F)F)cc2)Cc2nc3cccc(Cl)c3c(O)c21 (stereo not drawn) |  | 24.9 | 7.7 | 5 | 4 |  |  |  | 
CC1(C)CC(=O)c2c(nc3ccccc3c2O)C1 |  | 5.6 | 3.8 | 5 | 2 |  |  |  | 
